STAT1 activator = STAT1 signaling activators, primary screen, cell-based, HTS, luciferase reporter. NIH 3T3 STAT1-luciferase reporter, IFN-gamma, luminescence; 100% = IFN-gamma alone, no compound. activation (% of control), % at 5.5 µM. hit rate 2.6% among 200,000;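 active means activation above the screen-wide mean activation plus 3 SD, cut at about 130% in these data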;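 further: raw ratio to IFN-gamma control signal so 100% means no change and 0% no light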
APP 5'UTR act = activators of APP 5'UTR luciferase reporter, primary screen, SH-SY5Y cells | SH-SY5Y APP 5'UTR luciferase reporter, luminescence; zero percent = DMSO vehicle wells | activation, % at 2 µM | hit rate 1% among 190,000;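 active means activation above a set limit, based on mean plus 3 SD of controls, cut at about 140% in these data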
FLuc inh counter = firefly luciferase enzyme inhibitors, primary screen, artefact control for luciferase-based inhibitor screens, biochemical, luminescence, ATPLite; inhibition, % at 10 µM; hit rate 1.5% among 200,000; Luciferin 4-monooxygenase (Photinus pyralis), P08659; 10 min;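 active means inhibition above about 50% when tested at 10 µM, limit read from the data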
Target sequence (P08659 whole entry, looked up): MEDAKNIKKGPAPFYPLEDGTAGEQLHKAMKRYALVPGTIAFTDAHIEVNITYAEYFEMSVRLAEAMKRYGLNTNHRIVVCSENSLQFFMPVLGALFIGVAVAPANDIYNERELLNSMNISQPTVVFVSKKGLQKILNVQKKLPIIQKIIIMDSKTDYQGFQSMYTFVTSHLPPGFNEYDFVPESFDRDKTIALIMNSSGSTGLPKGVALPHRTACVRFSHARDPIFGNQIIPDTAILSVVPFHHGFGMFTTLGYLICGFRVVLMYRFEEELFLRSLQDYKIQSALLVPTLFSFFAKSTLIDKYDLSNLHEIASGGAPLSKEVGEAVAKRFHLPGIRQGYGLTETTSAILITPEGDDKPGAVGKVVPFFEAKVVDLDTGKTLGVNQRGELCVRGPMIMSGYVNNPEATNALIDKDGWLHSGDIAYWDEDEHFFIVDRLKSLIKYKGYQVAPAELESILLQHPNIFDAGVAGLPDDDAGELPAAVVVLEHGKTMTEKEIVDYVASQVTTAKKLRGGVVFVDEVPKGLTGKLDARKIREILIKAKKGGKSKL
Rad51 HR inh = human RAD51 strand exchange inhibitors, primary screen, biochemical, fluorescence; DNA repair protein RAD51 homolog 1 (Homo sapiens), Q06609; hRad51 DNA strand exchange, fluorescence dequenching; inhibition, % at 10 µM; hit rate 0.085% among 200,000; AID 1385, 2008;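 active means inhibition above 40% at the single screening dose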;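 further: 0% = DMSO control wells and 100% = blanks with heterologous ssDNA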
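material = hRad51 filaments on single-stranded DNA | reagent = Donor/quencher-labelled 47-bp dsDNA substrate | compound = 10 µM final, single point | schedule = strand-exchange reaction 15 min at room temperature | measured by = fluorescein emission 520 nm, excitation 485 nm | read-out basis = % inhibition versus plate control and blank means | benchmarks = plate controls and plate blanks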
NF-kB neuron act = activators of NF-kB expression in neurons, primary screen, cell-based, HTS | hit rate 1.6% among 190,000 | AID 1239, 2008 | fold change at 12.5 µM | human neuronal cells, NF-kB reporter expression; active compounds read high; in the data active means fold change above about 3.3
FLuc act counter = FLuc activators, initial screening, artefact control for FLuc-dependent activation tests, biochemical, ATPlite luminescence; ATPlite luciferase biochemical, 10 min; 0 = ATP-free wells, 1 = DMSO control; activation factor at 10 µM; 200,000 tested, under 10 active;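 active means luciferase activation factor, scaled between plate controls, of at least 2 with compound at 10 µM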
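Material: luciferase plus luciferin reagent, cell-free. Medium: PBS buffer for ATP. Also added: ATP substrate, dispensed from a 10.24 µM working solution in PBS. Doses: test compounds dosed from 2 mM stocks in 100% DMSO. Incubation: 10 min post-reagent at room temperature. Technique: light output (luminescence). Read-out basis: luminescence gain marking luciferase activators.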
* hit, by the source's call; i = inactive; . = no result shown. Only some compounds are listed: those with a hit (about 3.9% of all), similar ones and a draw of the others.

SMILES	STAT1 activator	APP 5'UTR act	FLuc inh counter	Rad51 HR inh	NF-kB neuron act	FLuc act counter
Cc1ccccc1C(=O)Nc1ccc(Cl)cn1	129*	68	18	-8	2.5	0.8
Cc1ccnc(NC(=O)c2ccc3c(c2)C(=O)N(CC2CCCO2)C3=O)c1 (centres undefined)	115	-6	56*	3	1.2	0.4
CC(=O)c1c(C)nc(-c2ccc(Cl)cc2)nc1N=CN(C)C	118	99	0	3	2.5	1
Cc1ccc(N=Nc2[nH]c3ccccc3c2O)cc1	130*	13	4	.	1.9	1
CCOC(=O)Cc1ccc2sc(-c3ccccc3)nc2c1	139*	178*	74*	2	9.4*	0.3
O=C(Cn1cnc2c(oc3ccccc32)c1=O)c1ccccc1	148*	102	10	5	2.7	0.9
Cc1nn(-c2ccccc2)c(Cl)c1/C=N/NC(=O)c1ccc(NS(=O)(=O)c2cccs2)cc1	137*	37	71*	-5	2.2	0.3
C/C(=N\NC(=O)c1nn(C)cc1Br)c1ccc(NC(=O)c2ccncc2)cc1	131*	10	-7	5	1.4	1.1
Cc1ccc(-c2nc(-c3ccccn3)no2)cc1	17	-39	97*	5	0.3	0
CC(=O)Nc1ccc(-c2nc3c(C)cccc3[nH]2)cc1	130*	169*	49	5	3.8*	0.5
COc1ccccc1N1CCN(c2ccc([N+](=O)[O-])cc2Cl)CC1	95	0	-2	1	1.2	1
COc1ccc2cc(/C=N/O)c(Cl)nc2c1	129*	25	3	1	1.8	1
CCOC(=O)c1cccc(COC(=O)c2cccc(-c3nnc(-c4ccccc4)o3)c2)c1	131*	66	-4	17	2	1
COc1ccc(C(C)=O)cc1COC(=O)c1cccnc1SC	98	-2	-9	-1	3.9*	1.1
COc1ccc(S(=O)(=O)N(C)c2ccc(C(=O)N3CCCCC3)cc2)cc1OC	.	.	.	12	.	.
O=[N+]([O-])c1ccc(O)c(C=Nc2ccc3nc(-c4ccccc4)[nH]c3c2)c1	140*	75	41	-40	1.8	0.6
COc1cccc(OCc2nc3ncc(Br)cc3[nH]2)c1	120	2	1	3	1.5	1
CC1(c2nnc(-c3ccncc3)o2)CC(c2ccc(F)cc2)=NO1 (centres undefined)	.	.	.	-8	.	.
O=c1c(-c2ccc(O)cc2)coc2cc(O)cc(O)c12	.	.	.	-5	.	.
N#C/C(C(=O)Oc1ccccc1)=C1\C=CC=CN1	142*	57	25	0	1.9	0.7
CCN(CC)c1ccc(/C=C2\SC(=O)N(C(C)C)C2=O)o1	.	.	.	i	.	.
O=C(Nc1ccc(/C=C/c2nc3ccccc3o2)cc1)c1cccc(C(F)(F)F)c1	125	15	-8	0	1.1	1.1
S=C(Nc1ccc(Cc2ccncc2)cc1)Nc1cccc(Cl)c1	88	7	-5	-4	1.2	1
CC1=C(C(=O)Nc2ccccc2)C(c2cccnc2)n2ncnc2N1 (centres undefined)	98	-14	-4	-7	1.4	1
O=C(Nc1ccc(-c2nc3ncccc3o2)cc1)c1ccc(Br)o1	106	-3	1	-3	1.4	1
SMILES	STAT1 activator	APP 5'UTR act	FLuc inh counter	Rad51 HR inh	NF-kB neuron act	FLuc act counter
O=C(COC(=O)c1ccccc1Cc1ccccc1)Nc1ccc(SC(F)F)cc1	132*	93	-4	18	1.2	1
Cc1ccc(-c2csc(-c3c[nH]c4ccccc34)n2)c(C)c1	123	31	-1	0	2.5	1
O=C(NNC(=O)C(c1ccccc1)c1ccccc1)c1ccccn1	98	-55	0	20	1.1	1
CS(=O)(=O)c1ccc(C(=O)NCCN2C(=O)S/C(=C\c3cccnc3)C2=O)cc1[N+](=O)[O-]	100	-36	-2	-15	1	1
O=C(Nc1cnc2ccccn2c1=O)c1ccc(Cl)cc1Cl	63	153*	75*	5	1.7	0.3
O=C(Nc1nccs1)c1ccc2c(=O)n3c(nc2c1)CCCCC3	132*	66	37	8	1.2	0.6
CCOC(=O)c1sc(NC(=O)Nc2ccc(Cl)cc2)nc1C	129*	21	4	-2	1.8	1
COC(=O)c1sccc1NC(=O)CC1C(=O)NCCN1C(=O)c1ccc(N(C)C)cc1 (centres undefined)	.	.	.	20	.	.
COc1cccc(CN2CCN(Cc3cccn3-c3cccnc3)CC2CCO)c1 (centres undefined)	100	-25	-2	12	1.1	1
CCS(=O)(=O)Nc1ccccc1C(N)=O	99	3	-1	-7	1.5	1
CC(C)NCCCCOc1ccccc1-c1ccccc1	104	-1	-9	0	0.91	1.1
O=C(COC(=O)c1cccnc1Cl)c1ccc(Cl)cc1Cl	102	-1	78*	2	0.98	0.2
Cc1cc(C)n2nc(S(=O)(=O)NC3CCCCC3)nc2n1	106	14	-2	15	1.1	1
CCS(=O)(=O)c1cc([N+](=O)[O-])c(Sc2ccccc2NC(C)=O)s1	.	.	.	10	.	.
O=[N+]([O-])c1cccc(-c2nc3ccc([N+](=O)[O-])cc3[nH]2)c1	123	22	4	-3	1.6	1
CCOc1ccc(Cn2ccnc2)cc1[N+](=O)[O-]	100	-4	-5	-7	1.1	1.1
CCCOc1cccc(C(=O)O)c1	97	-14	-5	0	1.1	1
CCCCCCOC(=O)Sc1nc2ccccc2o1	108	11	5	0	4.1*	1
CCNC(=S)NNC(=O)c1ccc(OC)cc1	98	1	-6	.	.	1.1
Brc1ccc(OCc2cn3ccccc3n2)cc1	147*	140*	77*	0	4.6*	0.2
CCOc1cc(/C=N/NC(N)=O)cc(Br)c1OCC(=O)Nc1cccc2ccccc12	100	4	-10	122*	0.26	1.1
COc1ccc(/C=N/NC(=O)c2c(C)nc3ccccn23)cc1[N+](=O)[O-]	.	.	.	12	.	.
CCOC(=O)c1ccc(NC(=O)C(=O)NCc2ccccn2)cc1	105	0	1	.	1.5	1
